Assay results as given in ChEMBL document CHEMBL4130351, “Novel pyrazolopyrimidines: Synthesis, in vitro cytotoxic activity and mechanistic investigation” (Eur J Med Chem, 2017).
pIC50: −log10 of the molar value.

Legend:
HepG2 = experiment: Cytotoxicity against human HepG2 cells assessed as reduction in cell viability after 72 hrs by MTT assay; type: functional, cell-based; conditions: HepG2, 72 h
Outline: (§1)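 MCF-7 and HepG2 cells in exponential growth were trypsinized and seeded at 1000–2000 cells/well, then incubated 24 h at 37 °C. Compound exposure was 72 h at 0.1, 10, 100 and 1000 μM. Cells took up 5% MTT for 2 h, and formazan was dissolved in acidified isopropanol for 30 min at room temperature. A570 was read, viability expressed as % of control, and IC50 obtained by curve fitting.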

MCF7 = experiment: Cytotoxicity against human MCF7 cells assessed as reduction in cell viability after 72 hrs by MTT assay; type: functional, cell-based; conditions: MCF7, 72 h; outline: as §1

With NS(=O)(=O)c1ccc(-n2ncc3c(=O)[nH]c(-c4ccc(Br)cc4)nc32)cc1 as the compound, how does the pIC50 (HepG2) read?
Its pIC50 is 4.37.

What about the pIC50 (MCF7) of the same compound?
Its pIC50 is 4.84.

N#Cc1cnn(-c2ccc(S(N)(=O)=O)cc2)c1N was tested. Which pIC50 (HepG2) did it give?
Its pIC50 is less than 4.00.

What about the pIC50 (MCF7) of the same compound?
Its pIC50 is less than 4.00.

COc1cccc2c1C(=O)c1c(O)c3c(c(O)c1C2=O)C[C@@](O)(C(=O)CO)C[C@@H]3O[C@H]1C[C@H](N)[C@H](O)[C@H](C)O1 [DOXORUBICIN] was tested. Which pIC50 (HepG2) did it give?
Its pIC50 is 6.05.

And the pIC50 (MCF7)?
Its pIC50 is 5.99.

With NS(=O)(=O)c1ccc(-n2ncc3c(=O)[nH]c(-c4ccc(Cl)cc4)nc32)cc1 as the compound, how does the pIC50 (HepG2) read?
Its pIC50 is 4.62.

What about the pIC50 (MCF7) of the same compound?
Its pIC50 is 5.60.

Which results are given for NC(=O)c1cnn(-c2ccc(S(N)(=O)=O)cc2)c1N?
pIC50 (HepG2): < 4.00; pIC50 (MCF7): < 4.00
